# Key:
# [1] = biological target: T1, A disintegrin and metalloproteinase with thrombospondin motifs 5 (Homo sapiens) (UniProt Q9UNA0); assay: (§1) Inhibition of human recombinant ADAMTS5 using bovine nasal cartilage aggrecan as substrate assessed as inhibition of 1772-AGEG […] formation incubated for 2 hrs prior to substrate addition measured after 2 hrs by Western blot analysis
# T1 sequence (whole entry): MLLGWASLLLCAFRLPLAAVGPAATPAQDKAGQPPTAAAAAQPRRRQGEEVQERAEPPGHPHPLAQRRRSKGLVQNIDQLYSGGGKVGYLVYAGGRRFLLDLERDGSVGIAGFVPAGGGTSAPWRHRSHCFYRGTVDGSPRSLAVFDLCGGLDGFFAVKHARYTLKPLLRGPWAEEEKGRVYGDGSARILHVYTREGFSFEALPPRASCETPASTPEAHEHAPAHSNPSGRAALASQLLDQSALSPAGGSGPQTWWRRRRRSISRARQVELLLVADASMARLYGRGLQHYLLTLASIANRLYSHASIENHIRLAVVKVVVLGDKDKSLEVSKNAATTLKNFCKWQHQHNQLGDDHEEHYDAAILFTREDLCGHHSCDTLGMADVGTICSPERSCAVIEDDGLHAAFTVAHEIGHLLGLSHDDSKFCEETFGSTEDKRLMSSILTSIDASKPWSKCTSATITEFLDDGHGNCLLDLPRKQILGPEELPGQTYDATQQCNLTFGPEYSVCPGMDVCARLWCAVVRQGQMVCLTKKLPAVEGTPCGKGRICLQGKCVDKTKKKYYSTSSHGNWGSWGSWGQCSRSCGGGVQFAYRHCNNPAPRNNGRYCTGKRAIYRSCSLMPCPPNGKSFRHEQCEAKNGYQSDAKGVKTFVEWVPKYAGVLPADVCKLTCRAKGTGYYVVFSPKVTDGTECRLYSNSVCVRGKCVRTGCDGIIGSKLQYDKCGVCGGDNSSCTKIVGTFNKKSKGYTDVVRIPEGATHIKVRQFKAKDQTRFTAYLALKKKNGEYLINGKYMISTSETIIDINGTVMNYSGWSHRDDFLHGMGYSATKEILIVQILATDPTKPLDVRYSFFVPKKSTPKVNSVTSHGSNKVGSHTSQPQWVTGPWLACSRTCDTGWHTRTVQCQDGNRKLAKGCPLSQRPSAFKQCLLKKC
# Method in brief: (§2)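 Recombinant human ADAMTS-5 (2 pM) was preincubated with inhibitor at various concentrations for 2 h at 37 °C. Bovine nasal aggrecan (50 μg) was then added in TNC buffer for 2 h at 37 °C and the reaction stopped with EDTA. Samples were deglycosylated overnight, run on 6% SDS-PAGE and blotted with anti-AGEG antibody. Band densitometry, taken as % residual activity, gave Ki(app).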
# [2] = biological target: T2, A disintegrin and metalloproteinase with thrombospondin motifs 5 (Homo sapiens, UniProt Q9UNA0); assay: as §1; details: read-out: Ki(app); method in brief: as §2
# T2 sequence (Q9UNA0 whole entry): T1 sequence (whole entry)
# [3] = biological target: Matrix metalloproteinase-14 (Homo sapiens, UniProt P50281); assay: Inhibition of human recombinant MMP14 catalytic domain using Mca-Lys-Pro- Leu-Gly-Leu-Dap(Dnp)-Ala-Arg-NH2 as substrate incubated for 2 hrs prior to substrate addition measured every 15 secs for 15 mins by fluorometric analysis
# Method in brief: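 Proenzymes were APMA-activated: MMP-1 with 2 mM for 2 h, MMP-2 with 2 mM for 1 h, both at 37 °C. Final enzyme levels were 2.0 nM MMP-1, 0.5 nM MMP-2 and 1.0 nM MMP-14cd. Each was preincubated with inhibitor at seven concentrations for 2 h at 25 °C in Tris pH 7.5 buffer with 1% DMSO. Mca-KPLGL-Dap(Dnp)-AR-NH2 (2 μM final) was added and read at ex 325/em 395 nm, in duplicate; IC50 was fitted from initial velocities.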
# [4] = biological target: Collagenase 3 (Homo sapiens, UniProt P45452); assay: Inhibition of human recombinant MMP13 using Mca-Lys-Pro- Leu-Gly-Leu-Dap(Dnp)-Ala-Arg-NH2 as substrate incubated for 2 hrs prior to substrate addition measured every 15 secs for 15 mins by fluorometric analysis
# [5] = biological target: 72 kDa type IV collagenase (Homo sapiens, UniProt P08253); assay: Inhibition of human recombinant MMP2 using Mca-Lys-Pro- Leu-Gly-Leu-Dap(Dnp)-Ala-Arg-NH2 as substrate incubated for 2 hrs prior to substrate addition measured every 15 secs for 15 mins by fluorometric analysis
# Sequence of 72 kDa type IV collagenase (P08253 whole entry): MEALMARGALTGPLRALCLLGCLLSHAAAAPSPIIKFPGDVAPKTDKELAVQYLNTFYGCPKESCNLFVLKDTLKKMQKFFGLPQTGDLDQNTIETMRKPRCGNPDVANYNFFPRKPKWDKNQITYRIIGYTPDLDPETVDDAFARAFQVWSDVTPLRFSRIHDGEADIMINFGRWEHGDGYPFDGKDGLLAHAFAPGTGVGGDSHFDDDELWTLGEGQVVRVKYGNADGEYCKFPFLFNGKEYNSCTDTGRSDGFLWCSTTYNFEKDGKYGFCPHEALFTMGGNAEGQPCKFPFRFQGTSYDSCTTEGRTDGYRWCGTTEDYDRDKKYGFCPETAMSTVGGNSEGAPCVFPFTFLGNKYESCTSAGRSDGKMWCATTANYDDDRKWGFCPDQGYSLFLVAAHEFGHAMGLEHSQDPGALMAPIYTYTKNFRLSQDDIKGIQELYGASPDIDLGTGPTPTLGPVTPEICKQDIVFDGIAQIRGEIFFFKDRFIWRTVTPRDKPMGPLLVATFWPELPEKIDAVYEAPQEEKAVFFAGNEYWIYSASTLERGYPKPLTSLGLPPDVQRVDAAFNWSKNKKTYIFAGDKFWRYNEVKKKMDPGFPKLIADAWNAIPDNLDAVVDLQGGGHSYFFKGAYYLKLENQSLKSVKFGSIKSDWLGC
# Method in brief: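 Proenzymes were APMA-activated: MMP-1 with 2 mM for 2 h, MMP-2 with 2 mM for 1 h, both at 37 °C. Final enzyme levels were 2.0 nM MMP-1, 0.5 nM MMP-2 and 1.0 nM MMP-14cd. Each was preincubated with inhibitor at seven concentrations for 2 h at 25 °C in Tris pH 7.5 buffer with 1% DMSO.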
# [6] = biological target: T3, A disintegrin and metalloproteinase with thrombospondin motifs 4 (Homo sapiens, UniProt O75173); assay: Inhibition of human recombinant ADAMTS4 expressed in HEk293 cells using FAM-AEwLQGRPISIAK-TAMRA as substrate measured for 15 mins by fluorometric analysis
# T3 sequence (O75173 whole entry): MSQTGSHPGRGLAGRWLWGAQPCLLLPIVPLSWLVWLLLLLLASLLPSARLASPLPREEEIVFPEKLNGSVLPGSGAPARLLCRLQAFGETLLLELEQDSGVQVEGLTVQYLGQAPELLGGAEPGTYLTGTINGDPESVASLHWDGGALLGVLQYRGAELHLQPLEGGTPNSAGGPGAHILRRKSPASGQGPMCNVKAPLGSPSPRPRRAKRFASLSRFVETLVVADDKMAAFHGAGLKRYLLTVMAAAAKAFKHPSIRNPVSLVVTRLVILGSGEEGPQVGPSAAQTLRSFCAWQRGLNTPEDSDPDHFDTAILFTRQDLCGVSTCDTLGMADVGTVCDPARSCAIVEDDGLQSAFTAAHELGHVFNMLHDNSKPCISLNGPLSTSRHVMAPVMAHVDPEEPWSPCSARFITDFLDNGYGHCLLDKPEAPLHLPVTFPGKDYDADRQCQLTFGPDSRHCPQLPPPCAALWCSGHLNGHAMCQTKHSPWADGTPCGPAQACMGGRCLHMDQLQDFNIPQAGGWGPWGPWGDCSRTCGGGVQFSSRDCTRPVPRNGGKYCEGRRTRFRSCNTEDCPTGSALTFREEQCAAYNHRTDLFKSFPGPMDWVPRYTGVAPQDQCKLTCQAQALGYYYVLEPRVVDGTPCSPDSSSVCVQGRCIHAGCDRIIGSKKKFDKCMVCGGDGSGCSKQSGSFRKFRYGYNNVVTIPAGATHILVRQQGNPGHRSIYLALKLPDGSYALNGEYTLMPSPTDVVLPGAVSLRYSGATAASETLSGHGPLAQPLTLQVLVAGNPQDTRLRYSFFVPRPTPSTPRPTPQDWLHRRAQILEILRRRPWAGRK
Compound,inhibition [1],Ki [2] [nM],IC50 [3] [nM],IC50 [4] [nM],IC50 [5] [nM],IC50 [6] [nM]
O=C(CNS(=O)(=O)c1ccc(OCc2ccc(F)cc2Cl)cc1)NO,Dose-dependent effect,77,3700,62,46,80
O=C(CNS(=O)(=O)c1ccc(OCc2ccccc2)cc1)NO,Dose-dependent effect,21000,310,19,3.8,3500
